Key:
Rattus norvegicus [1] = experiment: Antiinflammatory activity, % inhibition was reported 3 hr after carrageenan injection in the hind paw edema test in rats: dose=80 mg/kg.; assay type: functional
Summary of the method: (§1)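 Male Wistar rats (90-120 g); paw edema raised by subcutaneous injection of 0.1 mL 1% carrageenin into the hind foot pad. Drug given orally at 80 mg/kg. Swelling inhibition read 3 h after carrageenin and compared with vehicle control for significance.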

Mus musculus = organism: Mus musculus; experiment: Compound was tested for […] activity by phenylquinone writhing method in mice.; assay type: functional
Summary of the method: (§2)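 Phenylquinone (0.03% in 5% aqueous ethanol, 10 mL/kg ip) given to female ddN mice (18-22 g); test drug given orally 30 min beforehand. Writhes counted over 15 min, starting 5 min after phenylquinone. Five to ten mice per dose; values given with range and n.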

[2] = Acute lethal toxicity on day 7 was determined; assay type: organism-based; settings: mouse, in vivo
Mus sp. = experiment: Analgesic activity by phenylquinone writhing method in mice after peroral administration; assay type: functional; settings: po; summary of the method: as §2
Rattus norvegicus [3] = experiment: Antiinflammatory activity, % inhibition was reported 3 hr after carrageenan injection in the hind paw edema test in rats: dose=80 mg/kg; assay type: functional; summary of the method: as §1
Rattus norvegicus [4] = experiment: Compound was tested for antiinflammatory activity and the % inhibition was reported 3 hr after carrageenan injection in the hind paw edema test in rats: dose=80 mg/kg; assay type: functional; summary of the method: as §1
Rattus norvegicus [5] = experiment: Compound was tested for antiinflammatory activity and the % inhibition was reported 3 h after carrageenan injection in the hind paw edema test in rats: dose=40 mg/kg, p.o.; assay type: functional; settings: po
Summary of the method: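 Male Wistar rats (90-120 g) given 0.1 mL 1% carrageenin subcutaneously into the hind foot pad. Drug given po at 40 mg/kg. Edema inhibition read at 3 h after carrageenin and compared with vehicle control.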

Structure (SMILES) | inhibition in vivo at 80 mg/kg (Rattus norvegicus [1]) | ED50 (Mus musculus) | further results
CCCCCn1nc(C)c2c(C)cc(=O)oc21 | 3.5% | > 100 mg/kg | 
Cc1cc(=O)oc2nn(C)c(C)c12 | 3.3% | 6.09 mg/kg | LD50 at 7 day [2]: 250 mg/kg
CCCCn1nc(C)c2c(C)cc(=O)oc21 | -0.9% | > 100 mg/kg | 
Cc1cc(=O)oc2c1c(C)nn2CCO | -0.9% | 100 mg/kg | 
CCCCCn1nc2oc(=O)cc(C)c2c1C | -5.4% | 60.6 mg/kg | 
Cc1cc(=O)oc2c1c(CC(=O)O)nn2C | -3.1% | > 100 mg/kg | 
CCCCn1nc2oc(=O)cc(C)c2c1C | -3.1% | > 100 mg/kg | 
CCn1nc(C)c2c(C)cc(=O)oc21 | 12.1% | 24.9 mg/kg | 
Cc1cc(O)oc2nnc(CC(=O)O)c1-2 | 6.4% | > 100 mg/kg | 
CCOC(=O)Cc1nnc2oc(O)cc(C)c1-2 | -4.1% | > 100 mg/kg | 
Cc1cc(=O)oc2nn(CCCl)c(C)c12 | -2.1% |  | ED50 (Mus sp.): 56 mg/kg
Cc1cc(=O)oc2c1c(C)nn2C(C)C | 1.1% | > 100 mg/kg | 
Cc1cc(=O)oc2c1c(C)nn2C | 4.7% | 11.6 mg/kg | LD50 at 7 day [2]: > 1500 mg/kg
Cc1cc(=O)oc2nn(CCN3CCOCC3)c(C)c12 | 4.4% | > 100 mg/kg | 
CCOC(=O)Cc1nn(C)c2oc(=O)cc(C)c12 | -3.1% | > 100 mg/kg | 
Cc1cc(=O)oc2nn(C(C)C)c(C)c12 | 3.7% | 35.3 mg/kg | 
CCn1nc2oc(=O)cc(C)c2c1C |  | 14.6 mg/kg | inhibition in vivo at 80 mg/kg (Rattus norvegicus [3]): 13.1%
CCCn1nc2oc(=O)cc(C)c2c1C | 4.9% | 72.6 mg/kg | 
CCCn1nc(C)c2c(C)cc(=O)oc21 | -0.6% | 54.3 mg/kg | 
CC(=O)n1nc2oc(=O)cc(C)c2c1C | 4.5% |  | ED50 (Mus sp.): 12.2 mg/kg
Cc1cc(=O)oc2nn(C(=O)c3ccccc3)c(C)c12 | 11.9% |  | ED50 (Mus sp.): 35 mg/kg
Cc1cc(=O)oc2nn(CCO)c(C)c12 | 1.8% | > 100 mg/kg | 
Cc1cc(=O)oc2nn(C(=O)c3ccco3)c(C)c12 | 2.2% |  | ED50 (Mus sp.): 74.3 mg/kg
CCN(CC)CCn1nc2oc(=O)cc(C)c2c1C |  | 100 mg/kg | inhibition in vivo at 80 mg/kg (Rattus norvegicus [4]): 17%
Cc1cc(=O)oc2nn(C(=O)CCl)c(C)c12 | 5.2% |  | ED50 (Mus sp.): > 100 mg/kg
Cc1c(N(C)C)c(=O)n(-c2ccccc2)n1C [AMINOPYRINE] |  | 19.2 mg/kg | inhibition in vivo at 80 mg/kg (Rattus norvegicus [4]): 17.5%
CC(=O)Oc1ccccc1C(=O)O [ASPIRIN] |  |  | ED50 (Mus sp.): > 100 mg/kg
CC(C)Cc1ccc(C(C)C(=O)O)cc1 (centres undefined) [IBUPROFEN] |  | 50 mg/kg | inhibition in vivo at 80 mg/kg (Rattus norvegicus [4]): 39%
Cc1cccc(Nc2ccccc2C(=O)O)c1C [MEFENAMIC ACID] |  | 45.9 mg/kg | inhibition in vivo at 40 mg/kg (Rattus norvegicus [5]): 33.1%
